Bioassay records: PubChem BioAssay, several laboratories
Sampled rows, rich in hits. Any-hit rate of the full collection: about 2.6%.
rCAG RNA binder: molecules binding r(CAG) RNA repeats; 1.3% of 370,000 active; r(CAG) RNA repeat, TO-PRO-1 dye displacement fluorescence; AID 651821; inhibition, % at 3 µM;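 active = inhibition above the plate cutoff, the mean of all test compounds on that plate plus 3 SD, cut at about 35% in these data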;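 also: 0% = DMSO alone and 100% = 100 µM mitoxantrone as full dye displacement; higher means more dye released from RNA so lower well fluorescence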
NadD inh: NadD (S. aureus) enzyme inhibition; purified NadD enzyme, colorimetric absorbance read-out; inhibition, % at 20 µM; 0.78% of 360,000 active; AID 602399; in the data active = inhibition above about 26%
core dimer inh: HCV core protein dimerization inhibition; inhibition, % at 5 µM; TR-FRET GST/Flag-core106 dimerization, 1536-well; AID 1899; 0.33% of 300,000 active;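 active = inhibition above the mean of all tested compounds plus 3 SD, set per screening campaign, cut at about 45% in these data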
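test system = GST/Flag-tagged HCV core106 proteins | probe or stimulus = Eu donor and XL665 acceptor anti-tag antibodies | times = compound-protein-antibody incubation 4 h at 22.5 °C | signal = TR-FRET, excitation 340 nm, emission 617 and 671 nm | measure = percent inhibition of core106 dimerization signal | controls = wells lacking GST-core106 and wells with excess unlabelled core106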
ABHD5-PLIN5 inh: blocks binding of human ABHD5 to perilipin-5; 0.78% of 360,000 active; inhibition, % at 4 µM; Q00G26+Q8WTS1; Split G. princeps luciferase complementation, luminescence, 4 h;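 active = inhibition above the mean inhibition across every tested compound plus 3 SD, cut at about 22% in these data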;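 also: 0% = DMSO only wells and the 100% control is not disclosed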
Target sequence (Q00G26 whole entry, looked up): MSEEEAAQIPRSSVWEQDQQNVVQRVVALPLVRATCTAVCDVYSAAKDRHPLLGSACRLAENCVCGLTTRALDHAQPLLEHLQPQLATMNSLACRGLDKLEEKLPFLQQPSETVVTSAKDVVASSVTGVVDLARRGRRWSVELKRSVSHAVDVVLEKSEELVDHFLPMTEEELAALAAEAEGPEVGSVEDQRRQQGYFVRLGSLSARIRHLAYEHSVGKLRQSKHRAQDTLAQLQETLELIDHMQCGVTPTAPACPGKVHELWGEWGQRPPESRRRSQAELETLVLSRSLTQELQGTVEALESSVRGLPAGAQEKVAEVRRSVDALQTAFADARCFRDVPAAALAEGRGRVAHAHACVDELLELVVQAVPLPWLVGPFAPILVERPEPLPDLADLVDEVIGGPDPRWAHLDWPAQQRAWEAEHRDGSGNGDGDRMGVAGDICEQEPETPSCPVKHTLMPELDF
Target sequence (Q8WTS1 whole entry, looked up): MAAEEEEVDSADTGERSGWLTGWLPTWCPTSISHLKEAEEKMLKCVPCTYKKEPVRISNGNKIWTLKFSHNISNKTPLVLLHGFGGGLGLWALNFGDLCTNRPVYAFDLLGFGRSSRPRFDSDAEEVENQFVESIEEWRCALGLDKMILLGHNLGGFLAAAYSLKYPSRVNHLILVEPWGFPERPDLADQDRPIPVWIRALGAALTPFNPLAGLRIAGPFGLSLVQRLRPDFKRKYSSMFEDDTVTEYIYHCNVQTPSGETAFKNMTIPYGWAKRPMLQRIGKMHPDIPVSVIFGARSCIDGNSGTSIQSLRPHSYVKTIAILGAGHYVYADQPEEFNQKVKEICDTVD
The depositor's hits bear a star; · = no result shown.

SMILES	rCAG RNA binder	NadD inh	core dimer inh	ABHD5-PLIN5 inh
COc1cc(NS(=O)(=O)c2ccc(NC(=S)NC(=O)c3sc4ccccc4c3Cl)cc2)nc(OC)n1	20	9	0	1
Cc1ccccc1OCCNc1cc(N2CCN(CCO)CC2)ccc1[N+](=O)[O-]	3	-9	-14	22*
O=C(N=Nc1c(O)[nH]c2ccc(Br)cc12)c1cc(-c2cccs2)nc2ccccc12	6	44*	·	0
CN1CCN(C(=O)c2cc3c(c(-c4cccc(-c5cccnc5)c4)n2)[C@@H](CCO)N(C(=O)CC2CC2)C3)CC1	3	6	·	-2
N#CCc1c(C#N)c(N)nc(N2CCOCC2)c1C#N	1	-1	-4	22*
C[C@@H]1CN([C@@H](C)CO)C(=O)CCCn2cc(nn2)CO[C@H]1CN(C)C(=O)Nc1ccc(C(C)(C)C)cc1	-3	·	·	·
O=c1c(C(c2ccccc2)c2c(O)nc3n(c2=O)CCCS3)c(O)nc2n1CCCS2	9	0	5	7
N#Cc1c(NC(=O)/C=C/C(=O)O)sc2c1CCN(Cc1ccccc1)C2	13	14	69*	6
COc1ccc(CC(N)c2csc(Nc3ccc(S(C)(=O)=O)cc3)n2)cc1 (centres undefined)	10	-3	·	-3
O=c1[nH]c(/C=C/c2ccc3c(c2)OCO3)c([N+](=O)[O-])c(=O)[nH]1	·	·	7	·
CC(=O)C1=C(C)N(CC(C)C)C(=S)NC1c1cccc(Cl)c1 (centres undefined)	0	·	·	·
Cc1sc2ncnc(SCC(=O)NC(=O)NCc3ccco3)c2c1C	5	9	50*	10
CCOC(=O)C1Nc2ccc(Br)cc2C2C=CCC12 (centres undefined)	63*	27	50*	-3
CN(c1ccc(OCC(=O)Nc2ccccc2C(=O)O)cc1)S(=O)(=O)c1ccc(Cl)cc1	55*	4	·	-4
COc1ccccc1CNc1nc(NCc2ccccc2OC)c2sccc2n1	4	8	·	3
CCCCCCCC[n+]1cccc(C(=O)N(CC)CC)c1	2	-2	-13	1
O=C1C(=O)c2ccccc2C(O)=C1c1ccccc1F	-1	-5	-10	0
O/C=c1\ccc2cccc3nc(C(F)(F)F)nc1c23	-85	33*	19	-9
CC(NC(=O)/C(C#N)=C/c1ccc([N+](=O)[O-])o1)c1ccccc1 (centres undefined)	15	4	3	29*
O=C1N/C(=N\S(=O)(=O)Cc2ccccc2)S/C1=C/c1cc([N+](=O)[O-])ccc1O	71*	-7	7	8
CCOc1cc(CN2CCC(N3CCC(C(=O)NC4CC4)CC3)CC2)ccc1O	-1	-2	·	3
COc1cccc(CNC(=O)[C@H]2CCCN2C(=O)[C@H]2CCCN2C(=O)c2ccc(OC(F)(F)F)cc2)c1	-2	·	·	·
O=c1[nH]c(SCc2cccc(Cl)c2)nc2[nH]ncc12	1	1	1	4
COc1ccc(CC(=O)NC2CC(C)(C)NC(C)(C)C2)cc1OC	2	-3	-10	8
CCC(C)c1ccc(NC(=O)CSc2nnc(-c3cccc(C)c3)n2C)cc1 (centres undefined)	2	·	·	·
SMILES	rCAG RNA binder	NadD inh	core dimer inh	ABHD5-PLIN5 inh
CCCC[C@H]1C2CC(OC(=O)Nc3ccccc3C)C(C2)[C@H]2CCCCN21 (some centres undefined)	0	·	·	·
Cc1ccc2nc3c(cc(C(=O)NCc4ccccc4)c(=N)n3CCCn3ccnc3)c(=O)n2c1	4	4	·	0
Cc1cc(Nc2cccc(Br)c2)cc(=O)n1-c1cccc(Br)c1	12	·	·	·
O=C(O)CSc1cc(NS(=O)(=O)c2ccc(Cl)cc2)c2ccccc2c1O	37*	4	-12	5
CCOC(=O)C1=C(CSc2nc3c(cc2C#N)CN(C)CC3)OC(N)=C(C#N)C1c1ccc(F)cc1 (centres undefined)	50*	16	44	-5
COc1ccc(C(CCOC(=O)Oc2ccccc2)c2cc(OC)cc(OC)c2)cc1 (centres undefined)	3	·	·	·
CCOC1=C2[C@H](c3ccccc3)N(S(=O)(=O)c3ccc(C)cc3)C(C(C)(C)C)[C@H]2C(C#N)(C#N)C(C#N)(C#N)C1 (some centres undefined)	24	34*	·	12
Cc1cc(C)cc(NC(=O)C(Sc2nnc(C)c(=O)[nH]2)c2ccccc2)c1 (centres undefined)	27	-2	-2	-1
CCN(CC)C(=O)[C@H]1C[C@H](CC(=O)NCc2ccc(OC)c(OC)c2)C(=O)N2CCc3c([nH]c4cc(-c5ccco5)ccc34)[C@]12C	11	5	·	23*
COc1ccc(CCNC(=O)c2ccc3nc(-c4ccco4)c(-c4ccco4)nc3c2)cc1OC	·	47*	57*	34*
CCCCc1cc(=O)oc2cc(C)c(CN3CCCC3)c(O)c12	26	14	51*	9
CCn1cc(CCC(=O)Nc2ccc(Oc3cccnc3)cc2)c2ccccc21	4	·	·	·
Cc1c2c(=O)n(-c3nc4ccccc4s3)nc-2cc(O)n1Cc1ccccc1	·	42*	·	5
O=C(CSc1nc2cc(Cl)ccc2s1)NC(=O)NCc1ccco1	13	6	57*	22
C[C@H](CO)N1C[C@H](C)[C@@H](CN(C)C(=O)Nc2ccc(C(F)(F)F)cc2)Oc2ccc(NC(=O)c3ccncc3)cc2C1=O	-5	12	·	3
CC(C)C[C@H](NC(=O)c1[nH]cnc1C(=O)Nc1ccc(CNC(=O)OC(C)(C)C)cc1)C(=O)OC(C)(C)C	12	17	-4	-7
Cc1ccccc1OCC(=O)OCC(=O)NCc1ccco1	-1	-8	1	2
O=C(CN1C(=O)CS/C1=C\c1nc(-c2ccc(Cl)cc2)cs1)Nc1cccnc1Cl	6	4	4	-4
CCc1nn2c(=O)cc(COc3ccc(/C=C4\C(=N)N5N=C(C)SC5=NC4=O)cc3)nc2s1	22	22	47*	-9
CC(C)CC(OC(=O)c1cccs1)C(=O)NCc1ccco1 (centres undefined)	4	21	49*	8
Cc1ccc(C)c(OCC(=O)NC(Cc2c[nH]c3ccccc23)C(=O)O)c1 (centres undefined)	20	2	-2	2
CCOc1ccc(N2C(=O)CC(Sc3nnnn3-c3ccccc3)C2=O)cc1 (centres undefined)	1	-7	·	27*
CC(=O)C1=C(C)NC(SCC(=O)c2cc(Cl)ccc2Cl)=C(C#N)C1c1ccco1 (centres undefined)	24	22	16	22*
Cc1ccc(NC(=O)CN2C(=O)S/C(=C\c3cc(Cl)c(OCC(=O)O)c(Cl)c3)C2=O)cc1	13	28*	21	-4
COc1ccc(C2C3=C(CC(c4ccco4)CC3=O)Nc3ccccc3N2C(C)=O)cc1 (centres undefined)	-2	7	-2	11
Cc1nnc2sc(COc3ccccc3)nn2c1=O	1	2	15	-24
COc1cc(/C=C(\C#N)c2nc3ccc(C)cc3[nH]2)c([N+](=O)[O-])cc1OC	10	1	-11	6
CC[C@@H](C)[C@@H]1CN([C@@H](CN2CCC[C@H]2CN2C(N)=NC[C@H]2CC(C)C)C(C)C)C(=N)N1CCc1ccc(Cl)c(Cl)c1	9	-4	·	13
CC(C)C(NC(=O)C12CC3CC(CC(C3)C1)C2)C(=O)N/N=C/C1=C(N2CCOCC2)C(=C\c2ccc([N+](=O)[O-])cc2)/CC1 (centres undefined)	4	32*	19	-7
